ChEMBL document CHEMBL2417505, “Discovery of 7-azaindole based anaplastic lymphoma kinase (ALK) inhibitors: wild type and mutant (L1196M) active compounds with unique binding mode” (Bioorg Med Chem Lett, 2013)

Experiments:
Homo sapiens = organism: Homo sapiens; assay: Selectivity ratio of IC50 for aurora A kinase (unknown origin) to IC50 for human recombinant ALK
[1] = molecular target: ALK tyrosine kinase receptor (Homo sapiens, UniProt Q9UM73, L1196M); assay: Inhibition of human ALK L1196M mutant after 30 mins by TR-FRET assay
ALK tyrosine kinase receptor (Homo sapiens, UniProt Q9UM73, L1196M), sequence (Q9UM73 19-1620 L1196M limits assumed): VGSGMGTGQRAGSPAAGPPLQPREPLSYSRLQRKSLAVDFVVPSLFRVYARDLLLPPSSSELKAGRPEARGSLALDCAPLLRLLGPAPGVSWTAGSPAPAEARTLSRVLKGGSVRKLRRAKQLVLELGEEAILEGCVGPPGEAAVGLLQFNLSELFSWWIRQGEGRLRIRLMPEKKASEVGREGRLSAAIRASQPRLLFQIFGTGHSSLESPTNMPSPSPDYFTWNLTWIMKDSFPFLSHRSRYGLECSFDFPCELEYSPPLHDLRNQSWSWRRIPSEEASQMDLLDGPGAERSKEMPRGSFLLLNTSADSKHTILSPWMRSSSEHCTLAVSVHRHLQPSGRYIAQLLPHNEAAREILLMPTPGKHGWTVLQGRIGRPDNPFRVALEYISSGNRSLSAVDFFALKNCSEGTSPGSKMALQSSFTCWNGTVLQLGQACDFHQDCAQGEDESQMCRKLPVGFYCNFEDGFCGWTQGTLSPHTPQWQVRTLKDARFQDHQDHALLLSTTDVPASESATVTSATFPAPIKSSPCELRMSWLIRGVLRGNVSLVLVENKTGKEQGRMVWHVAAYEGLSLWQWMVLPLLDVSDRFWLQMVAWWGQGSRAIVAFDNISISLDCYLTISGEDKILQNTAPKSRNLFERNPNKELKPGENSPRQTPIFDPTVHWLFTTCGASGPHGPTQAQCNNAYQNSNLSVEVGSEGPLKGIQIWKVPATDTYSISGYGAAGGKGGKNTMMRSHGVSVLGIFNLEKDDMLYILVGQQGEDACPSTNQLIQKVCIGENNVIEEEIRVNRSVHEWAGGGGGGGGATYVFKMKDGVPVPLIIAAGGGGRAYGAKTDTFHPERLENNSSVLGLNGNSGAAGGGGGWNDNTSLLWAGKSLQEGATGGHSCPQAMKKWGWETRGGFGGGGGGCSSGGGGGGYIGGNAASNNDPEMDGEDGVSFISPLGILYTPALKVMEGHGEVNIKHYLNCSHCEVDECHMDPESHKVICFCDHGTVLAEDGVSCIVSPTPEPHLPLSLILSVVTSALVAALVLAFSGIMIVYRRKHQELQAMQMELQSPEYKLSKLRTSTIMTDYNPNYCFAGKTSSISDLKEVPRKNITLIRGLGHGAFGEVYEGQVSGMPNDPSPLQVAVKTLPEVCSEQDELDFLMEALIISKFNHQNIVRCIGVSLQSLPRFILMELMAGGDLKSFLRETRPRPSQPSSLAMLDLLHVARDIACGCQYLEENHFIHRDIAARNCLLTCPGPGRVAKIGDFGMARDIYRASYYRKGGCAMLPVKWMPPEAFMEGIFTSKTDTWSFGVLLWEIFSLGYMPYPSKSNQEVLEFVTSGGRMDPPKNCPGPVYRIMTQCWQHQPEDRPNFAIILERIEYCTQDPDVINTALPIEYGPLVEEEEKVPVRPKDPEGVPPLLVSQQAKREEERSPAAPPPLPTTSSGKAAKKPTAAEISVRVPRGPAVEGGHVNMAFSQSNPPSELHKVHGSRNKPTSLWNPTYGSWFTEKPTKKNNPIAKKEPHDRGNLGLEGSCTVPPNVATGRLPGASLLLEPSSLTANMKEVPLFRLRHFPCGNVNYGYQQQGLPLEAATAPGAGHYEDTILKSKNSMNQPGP
How it was run: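 L1196M mutant ALK enzyme run in TR-FRET as for wild type (HEPES pH 7.1 buffer, ULight poly-GT substrate, Eu anti-phosphotyrosine detection, 30 min reaction) but with 0.5µM ATP; IC50.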

[2] = molecular target: T1, ALK tyrosine kinase receptor (Homo sapiens, UniProt Q9UM73); assay: Inhibition of wild type human recombinant ALK after 30 mins by TR-FRET assay
Target sequence in this assay (Q9UM73 whole entry): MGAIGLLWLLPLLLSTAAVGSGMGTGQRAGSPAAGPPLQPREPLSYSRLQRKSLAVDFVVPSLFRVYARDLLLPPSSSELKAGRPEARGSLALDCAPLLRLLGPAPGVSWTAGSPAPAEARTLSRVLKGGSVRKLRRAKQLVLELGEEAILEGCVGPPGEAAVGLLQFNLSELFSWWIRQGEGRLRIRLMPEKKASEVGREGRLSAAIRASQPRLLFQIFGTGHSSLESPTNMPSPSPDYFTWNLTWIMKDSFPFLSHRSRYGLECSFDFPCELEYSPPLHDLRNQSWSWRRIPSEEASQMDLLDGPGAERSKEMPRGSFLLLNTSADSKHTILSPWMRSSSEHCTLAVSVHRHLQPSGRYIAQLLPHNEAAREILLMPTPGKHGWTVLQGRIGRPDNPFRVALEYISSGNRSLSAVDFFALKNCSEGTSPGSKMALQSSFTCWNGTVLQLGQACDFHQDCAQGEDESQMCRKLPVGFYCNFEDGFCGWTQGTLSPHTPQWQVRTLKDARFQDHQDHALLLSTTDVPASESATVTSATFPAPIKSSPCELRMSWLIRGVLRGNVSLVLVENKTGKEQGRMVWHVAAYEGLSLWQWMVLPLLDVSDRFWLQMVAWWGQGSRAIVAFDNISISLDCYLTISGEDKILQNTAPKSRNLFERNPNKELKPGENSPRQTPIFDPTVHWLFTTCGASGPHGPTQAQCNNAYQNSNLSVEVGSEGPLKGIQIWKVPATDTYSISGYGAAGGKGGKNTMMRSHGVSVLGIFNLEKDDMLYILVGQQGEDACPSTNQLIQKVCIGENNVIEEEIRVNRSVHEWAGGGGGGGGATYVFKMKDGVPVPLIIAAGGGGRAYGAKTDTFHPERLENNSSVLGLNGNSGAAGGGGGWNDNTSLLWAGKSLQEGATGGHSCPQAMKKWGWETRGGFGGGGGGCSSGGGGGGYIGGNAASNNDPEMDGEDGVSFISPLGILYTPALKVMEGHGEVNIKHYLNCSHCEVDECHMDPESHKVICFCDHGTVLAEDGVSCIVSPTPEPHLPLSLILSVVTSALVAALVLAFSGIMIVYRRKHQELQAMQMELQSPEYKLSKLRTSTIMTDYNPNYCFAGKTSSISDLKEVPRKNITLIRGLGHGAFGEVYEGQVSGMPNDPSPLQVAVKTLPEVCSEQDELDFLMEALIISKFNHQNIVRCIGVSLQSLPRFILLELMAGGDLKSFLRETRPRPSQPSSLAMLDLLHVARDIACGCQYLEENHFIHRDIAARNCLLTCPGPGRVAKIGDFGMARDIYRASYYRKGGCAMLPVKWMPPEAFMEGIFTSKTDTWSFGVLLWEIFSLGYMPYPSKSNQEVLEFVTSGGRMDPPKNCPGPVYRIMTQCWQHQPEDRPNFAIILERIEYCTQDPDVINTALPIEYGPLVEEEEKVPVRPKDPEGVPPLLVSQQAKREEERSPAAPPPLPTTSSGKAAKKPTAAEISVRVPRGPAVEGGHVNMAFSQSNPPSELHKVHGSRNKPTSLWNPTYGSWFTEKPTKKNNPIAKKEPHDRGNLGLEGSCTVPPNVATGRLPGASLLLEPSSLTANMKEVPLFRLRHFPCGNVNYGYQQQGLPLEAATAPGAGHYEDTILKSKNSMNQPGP

[3] = molecular target: T1, ALK tyrosine kinase receptor; assay: Inhibition of ALK in human KARPAS299 cells assessed as phosphorylated Stat3 level after 6 hrs by Western blotting analysis; type: cell-based, KARPAS-299
How it was run: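 Karpas 299 cells (4 × 10^5) treated 6 h at set concentrations, with crizotinib at 10 μM as positive control; lysed in RIPA, 30 µg lysate run on 10% SDS-PAGE, PVDF blot probed for phospho-Stat3 (Tyr705) and total Stat3; ECL detection; IC50 from blot densitometry.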
Target sequence in this assay (Q9UM73 whole entry): as above

[4] = molecular target: T2, Aurora kinase A (Homo sapiens) (UniProt O14965); assay: Inhibition of aurora A kinase (unknown origin) at 100 nM
T2 sequence (whole entry): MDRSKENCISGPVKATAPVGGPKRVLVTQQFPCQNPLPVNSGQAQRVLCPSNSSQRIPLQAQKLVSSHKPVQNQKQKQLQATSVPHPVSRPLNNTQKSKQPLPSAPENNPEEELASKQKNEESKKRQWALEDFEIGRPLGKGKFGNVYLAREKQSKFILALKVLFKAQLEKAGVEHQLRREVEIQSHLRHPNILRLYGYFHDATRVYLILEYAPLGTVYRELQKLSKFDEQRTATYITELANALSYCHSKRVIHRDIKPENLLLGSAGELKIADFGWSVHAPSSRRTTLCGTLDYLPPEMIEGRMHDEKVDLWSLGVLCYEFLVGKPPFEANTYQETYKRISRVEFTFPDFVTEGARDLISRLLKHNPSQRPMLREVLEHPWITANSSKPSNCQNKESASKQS

KARPAS-299 = assay: Cytotoxicity against human KARPAS299 cells after 72 hrs by XTT assay; type: functional, cell-based; settings: KARPAS-299, 72 h
[5] = molecular target: T1, ALK tyrosine kinase receptor; assay: Inhibition of ALK in human KARPAS299 cells assessed as phosphorylated ALK level; settings: for inhibition: KARPAS-299
[6] = molecular target: Macrophage-stimulating protein receptor (Homo sapiens) (UniProt Q04912); assay: Inhibition of RON (unknown origin) at 100 nM
Macrophage-stimulating protein receptor (Homo sapiens), sequence (Q04912 25-304 limits assumed): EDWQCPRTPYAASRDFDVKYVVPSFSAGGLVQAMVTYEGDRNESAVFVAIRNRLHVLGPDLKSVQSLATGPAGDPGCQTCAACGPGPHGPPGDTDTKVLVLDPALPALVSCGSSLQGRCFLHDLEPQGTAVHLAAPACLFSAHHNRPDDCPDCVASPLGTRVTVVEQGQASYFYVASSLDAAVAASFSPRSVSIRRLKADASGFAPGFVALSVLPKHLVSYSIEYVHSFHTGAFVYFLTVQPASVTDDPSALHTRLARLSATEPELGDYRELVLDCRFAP
Macrophage-stimulating protein receptor (Homo sapiens), sequence (Q04912 310-1400 limits assumed): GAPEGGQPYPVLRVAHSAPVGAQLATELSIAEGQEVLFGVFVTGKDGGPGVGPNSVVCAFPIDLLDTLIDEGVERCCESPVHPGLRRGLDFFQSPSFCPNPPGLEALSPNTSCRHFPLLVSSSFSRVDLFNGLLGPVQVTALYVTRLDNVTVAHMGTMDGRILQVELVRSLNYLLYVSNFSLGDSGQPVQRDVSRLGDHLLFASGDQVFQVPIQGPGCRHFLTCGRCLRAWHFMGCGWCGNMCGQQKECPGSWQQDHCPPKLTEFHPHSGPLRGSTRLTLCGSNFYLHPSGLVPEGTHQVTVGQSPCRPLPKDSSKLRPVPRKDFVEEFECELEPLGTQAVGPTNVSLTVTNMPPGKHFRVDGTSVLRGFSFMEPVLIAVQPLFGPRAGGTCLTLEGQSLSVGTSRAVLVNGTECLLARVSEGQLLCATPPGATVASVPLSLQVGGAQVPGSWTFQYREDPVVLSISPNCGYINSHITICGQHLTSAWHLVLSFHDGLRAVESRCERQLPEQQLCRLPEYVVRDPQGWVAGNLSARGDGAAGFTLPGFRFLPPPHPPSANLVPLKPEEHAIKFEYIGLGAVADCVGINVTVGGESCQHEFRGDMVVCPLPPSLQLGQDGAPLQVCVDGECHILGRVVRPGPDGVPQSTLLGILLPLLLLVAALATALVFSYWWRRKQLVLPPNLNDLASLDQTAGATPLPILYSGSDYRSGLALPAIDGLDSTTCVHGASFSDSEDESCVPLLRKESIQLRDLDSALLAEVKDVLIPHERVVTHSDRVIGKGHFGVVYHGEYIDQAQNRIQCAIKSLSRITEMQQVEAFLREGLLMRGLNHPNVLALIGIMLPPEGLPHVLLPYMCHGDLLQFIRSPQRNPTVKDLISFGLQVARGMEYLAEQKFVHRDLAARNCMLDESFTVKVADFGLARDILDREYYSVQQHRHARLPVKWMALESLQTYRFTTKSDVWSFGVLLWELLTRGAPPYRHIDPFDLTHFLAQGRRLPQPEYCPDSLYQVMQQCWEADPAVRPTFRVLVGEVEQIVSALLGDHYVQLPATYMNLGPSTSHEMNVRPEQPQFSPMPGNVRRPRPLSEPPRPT

[7] = molecular target: Cyclin-dependent kinase 2 (Homo sapiens) (UniProt P24941); assay: Inhibition of CDK2 (unknown origin) at 100 nM
[8] = molecular target: Hepatocyte growth factor receptor (Homo sapiens) (UniProt P08581); assay: Inhibition of c-Met (unknown origin) at 100 nM
[9] = molecular target: Vascular endothelial growth factor receptor 2 (Homo sapiens) (UniProt P35968); assay: Inhibition of KDR (unknown origin) at 100 nM
[10] = molecular target: Fibroblast growth factor receptor 1 (Homo sapiens) (UniProt P11362); assay: Inhibition of FGFR1 (unknown origin) at 100 nM

Structure (SMILES) | Ratio IC50 (Homo sapiens) | IC50 [1] | IC50 [2] | IC50 [3] | inhibition [4] | IC50 (KARPAS-299) | IC50 [5] | inhibition [5] | inhibition [6] | inhibition [7] | inhibition [8] | inhibition [9] | inhibition [10]
Cc1nn(Cc2cc(F)ccc2F)c(C)c1-c1c[nH]c2ncc(-c3cnn(C)c3)cc12 | 3 | 428 nM | 63 nM | – | – | – | – | – | – | – | – | – | –
Cc1nn(Cc2cccc(F)c2)c(C)c1-c1c[nH]c2ncc(-c3cnn(C)c3)cc12 | 11 | 275 nM | 31 nM | – | – | – | – | – | – | – | – | – | –
Cn1cc(-c2cnc3[nH]cc(-c4cnn(Cc5cccc(Cl)c5)c4)c3c2)cn1 | – | 143 nM | 30 nM | 986 nM | 87% | 855 nM | 3120 nM | Dose-dependent effect | – | – | – | – | –
Cn1cc(-c2cnc3[nH]cc(-c4cnn(Cc5cccc(C#N)c5)c4)c3c2)cn1 | – | 150 nM | 32 nM | – | 85% | 1610 nM | – | – | – | – | – | – | –
Cn1cc(-c2cnc3[nH]cc(-c4cnn(Cc5cccc(C(=O)O)c5)c4)c3c2)cn1 | – | 811 nM | 98 nM | – | – | > 10000 nM | – | – | – | – | – | – | –
Cn1cc(-c2cnc3[nH]cc(-c4cnn(Cc5cc(F)cc(F)c5)c4)c3c2)cn1 | – | 47 nM | 6 nM | – | 74% | 664 nM | – | – | – | – | – | – | –
Cn1cc(-c2cnc3[nH]cc(-c4cnn(Cc5cccc(C(F)(F)F)c5)c4)c3c2)cn1 | – | 465 nM | 247 nM | – | 84% | 1010 nM | – | – | – | – | – | – | –
Cn1cc(-c2cnc3[nH]cc(-c4cnn(Cc5ccc(F)cc5)c4)c3c2)cn1 | – | 256 nM | 70 nM | 3010 nM | 74% | 1780 nM | 3910 nM | Dose-dependent effect | – | – | – | – | –
Cc1nn(Cc2cc(F)cc(F)c2)c(C)c1-c1c[nH]c2ncc(-c3cnn(C)c3)cc12 | 30 | 310 nM | 26 nM | – | – | – | – | – | – | – | – | – | –
Cn1cc(-c2cnc3[nH]cc(-c4cnn(Cc5ccc(F)c(F)c5)c4)c3c2)cn1 | – | 379 nM | 84 nM | 986 nM | 84% | 2260 nM | 3300 nM | Dose-dependent effect | – | – | – | – | –
Cn1cc(-c2cnc3[nH]cc(-c4cnn(Cc5cc(F)ccc5F)c4)c3c2)cn1 | – | 124 nM | 29 nM | 1590 nM | 75% | 1200 nM | 900 nM | Dose-dependent effect | – | – | – | – | –
Cc1nn(Cc2cccc(F)c2)cc1-c1c[nH]c2ncc(-c3cnn(C)c3)cc12 | 6 | 56 nM | 6 nM | – | – | – | – | – | – | – | – | – | –
Cn1cc(-c2cnc3[nH]cc(-c4cnn(Cc5cccc(N)c5)c4)c3c2)cn1 | – | – | 28 nM | – | – | 3630 nM | – | – | – | – | – | – | –
Cn1cc(-c2cnc3[nH]cc(-c4cnn(Cc5ccccc5F)c4)c3c2)cn1 | – | 223 nM | 85 nM | – | 64% | 2090 nM | – | – | – | – | – | – | –
Cn1cc(-c2cnc3[nH]cc(-c4cnn(Cc5cccc(F)c5)c4)c3c2)cn1 | 2 | 35 nM | 5.6 nM | 138 nM | 84% | 466 nM | 219 nM | Dose-dependent effect | – | – | – | – | –
Cn1cc(-c2cnc3[nH]cc(-c4cnn(Cc5ccccc5)c4)c3c2)cn1 | – | 141 nM | 90 nM | – | 84% | 3000 nM | – | – | 21% | 41% | 7% | 28% | 14%
Cn1cc(-c2cnc3[nH]cc(-c4cnn(Cc5cccc([N+](=O)[O-])c5)c4)c3c2)cn1 | – | – | 70 nM | – | – | 1850 nM | – | – | – | – | – | – | –
Cn1cc(-c2cnc3[nH]cc(-c4cnn(Cc5cccc(O)c5)c4)c3c2)cn1 | – | 200 nM | 41 nM | – | 93% | 3360 nM | – | – | – | – | – | – | –
